Laboratory results reported in ChEMBL document CHEMBL4411261, “Down-Regulation of the Androgen Receptor by G-Quadruplex Ligands Sensitizes Castration-Resistant Prostate Cancer Cells to Enzalutamide” (J Med Chem, 2018).
Activity calls are given as the source filed them. The rule behind the calls is not given here.

Experiments:
[1] = Stabilization of 5'-FAM/3'-TAMRA labelled CTATAGCGCGCTATAG dsDNA (unknown origin) assessed as change in melting temperature t1/2 at 1 uM after 16 hrs in presence of 100 mM K+ by FRET assay
Summary of the method: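 FRET melting: FAM/TAMRA dual-labelled oligos (0.25 μM) folded in 10 mM lithium cacodylate pH 7.4 with 100 mM KCl (95 °C 5 min, cooled 4 h); ligand added at 1 μM final, 16 h room temperature. FAM emission followed 30−95 °C at 1 °C/min; curves normalized 0 to 1, T1/2 at 0.5 fraction.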

Quadruplex DNA [2] = assay: Binding affinity to 5'-Biotinylated-AR1 G-quadruplex oligonucleotide (unknown origin) by SPR analysis; type: nucleic-acid assay
Summary of the method: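 SPR on streptavidin chip; 5′-biotinylated oligo folded by heating 95 °C 5 min in 10 mM lithium cacodylate, 150 mM KCl, then immobilized at 30 nM to about 600 RU; empty reference cell. Compound 0.7−400 nM in HEPES-KCl (pH 7.4, 0.15 M KCl, 3 mM EDTA) at 40 °C, 40 μL/min, 260 s contact, 600 s dissociation; glycine pH 2.0 regeneration; steady-state affinity fit; at least two independent runs.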

DU-145 = assay: Cytotoxicity against human DU145 cells assessed as reduction in cell viability after 48 hrs by MTS assay; type: functional, cell-based; settings: DU-145, 48 h
Summary of the method: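 Cells kept in RPMI-1640 with 10% fetal calf serum, 37 °C, 5% CO2. Seeded, after 24 h treated with 0.0001, 0.001, 0.01, 0.1, 1 and 10 μM compound (DMSO stocks freshly diluted in medium) for 48 h. MTS added 4 h, absorbance 490 nm; IC50 from curves of % viability inhibition versus DMSO-treated cells against log concentration.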

[3] = Drug uptake in human PNT1A cells at 160 nM after 24 hrs by DAPI staining-based fluorescence microscopic analysis; type: ADME, cell-based; settings: 0.16 µM
Quadruplex DNA [4] = assay: Stabilization of AR G-quadruplex oligonucleotide in human LNCAP cells assessed as down-regulation of KLK3 mRNA expression at IC50 after 48 hrs by RT-PCR analysis; type: cell-based
Summary of the method: (§1)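 Transcripts quantified by TaqMan real-time PCR with RNaseP as normalizer; relative quantity versus untreated cells by the 2−ΔΔCt method. Panel genes measured with a 92-gene cancer-mechanism TaqMan array.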

Quadruplex DNA [5] = assay: Stabilization of AR G-quadruplex oligonucleotide in human LNCAP cells assessed as down-regulation of KLK3 mRNA expression at IC50 after 72 hrs by RT-PCR analysis; type: cell-based
Summary of the method: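 Cells grown in RPMI-1640 with 10% fetal calf serum, 37 °C, 5% CO2, treated at an equitoxic concentration. Transcripts quantified by TaqMan real-time RT-PCR, normalized to RNaseP, expressed as relative quantity versus untreated cells (calibrator) by the 2−ΔΔCt method.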

Quadruplex DNA [6] = assay: Stabilization of AR G-quadruplex oligonucleotide in human 22Rv1 cells assessed as reduction in AR-FL protein level by immunoblotting assay; type: cell-based
Quadruplex DNA [7] = assay: Stabilization of AR G-quadruplex oligonucleotide in human 22Rv1 cells assessed as reduction in AR-Vs protein level by immunoblotting assay; type: cell-based
Quadruplex DNA [8] = assay: Stabilization of AR3 G-quadruplex oligonucleotide (unknown origin) assessed as melting temperature at 16 uM after 16 hrs in presence of 100 mM K+ by CD spectra analysis (reference value: 78.8 +/- 1.7 degreeC); type: nucleic-acid assay
[9] = Stabilization of AGTGAGAGTGAGAGAGAGAGTGAGAGTGAGAGTGA/TCACTCTCACTCTCACTCTCTCTCTCACTCTCACT dsDNA (unknown origin) assessed as change in melting temperature at 16 uM after 16 hrs in presence of 100 mM K+ by CD spectra analysis
Summary of the method: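 CD: oligos at 4 μM final in 10 mM lithium cacodylate pH 7.4, 100 mM KCl, annealed 95 °C 5 min then 4 h room temperature; duplex from equimolar strands. Ligand 16 μM final, 16 h room temperature. Spectra 230−320 nm, 5 mm cell, two scans averaged at 20 °C, buffer-subtracted; melting from spectra 20−90 °C in 5 °C steps.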

Quadruplex DNA [10] = assay: Stabilization of AR G-quadruplex oligonucleotide in human 22Rv1 cells assessed as down-regulation of ITGB3 mRNA expression at IC50 after 48 hrs by RT-PCR analysis; type: cell-based; summary of the method: as §1
Quadruplex DNA [11] = assay: Stabilization of AR G-quadruplex oligonucleotide in human PC3 cells assessed as down-regulation of MAX mRNA expression at IC50 after 48 hrs by RT-PCR analysis; type: cell-based
Summary of the method: (§2)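 PC-3 cells (RPMI-1640, 10% fetal calf serum) exposed at an equitoxic concentration. Expression of 92 cancer-mechanism genes measured on TaqMan Arrays. Change versus untreated cells computed by 2−ΔΔCt, with RNaseP as normalizer.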

Quadruplex DNA [12] = assay: Stabilization of AR G-quadruplex oligonucleotide in human PC3 cells assessed as up-regulation of WNT1 mRNA expression at IC50 after 48 hrs by RT-PCR analysis; type: cell-based; summary of the method: as §2
Quadruplex DNA [13] = assay: Stabilization of AR G-quadruplex oligonucleotide in human 22Rv1 cells assessed as reduction in AKT1 phosphorylation at S473 residues at IC50 after 48 hrs by Western immunoblot assay; type: cell-based
CWR22R [14] = assay: Effect on c-MYC mRNA expression in human 22Rv1 cells at IC50 after 48 hrs by RT-PCR analysis; type: functional, cell-based; summary of the method: as §1
Quadruplex DNA [15] = assay: Stabilization of AR G-quadruplex oligonucleotide in human 22Rv1 cells assessed as reduction in basal AKT1 levels at IC50 after 48 hrs by Western immunoblot assay; type: cell-based
CWR22R [16] = assay: Synergistic cytotoxicity against human 22Rv1 cells expressing full length androgen receptor H875Y point mutant assessed as ED50 for Enzalutamide at 0.001 to 0.1 uM after 72 hrs by MTS assay; type: functional; settings: 22Rv1, 72 h, read-out: ED50 (the source's name)
Summary of the method: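 Cells in RPMI-1640 with 10% fetal calf serum were exposed to ligand (0.001−0.1 μM) plus enzalutamide (0.5−50 μM) at a fixed ratio, five concentrations, for 72 h at 37 °C, 5% CO2. Viability read by MTS absorbance at 490 nm after 4 h. Combination index computed at ED50 and ED75 by the Chou–Talalay method.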

Quadruplex DNA [17] = assay: Stabilization of AR G-quadruplex oligonucleotide in human 22Rv1 cells assessed as regulation of PTEN mRNA expression at IC50 after 48 hrs by RT-PCR analysis; type: cell-based; summary of the method: as §1
Quadruplex DNA [18] = assay: Stabilization of AR G-quadruplex oligonucleotide in human 22Rv1 cells assessed as down-regulation of CCNE1 mRNA expression at IC50 after 48 hrs by RT-PCR analysis; type: cell-based; summary of the method: as §1
Quadruplex DNA [19] = assay: Stabilization of AR G-quadruplex oligonucleotide in human 22Rv1 cells assessed as up-regulation of BAX mRNA expression at IC50 after 48 hrs by RT-PCR analysis; type: cell-based; summary of the method: as §1
PC-3 = assay: Synergistic cytotoxicity against human PC3 cells assessed as combination index for reduction in cell viability measured at ED75 Enzalutamide at 0.001 to 0.1 uM after 72 hrs by MTS assay based Chou and Talay's plot analysis

ΔTm [1]: 1 °C | Kd (Quadruplex DNA [2]): 17.9 nM | Drug uptake [3]: Active | Tm (Quadruplex DNA [8]): > 90 °C | ΔTm [9]: 2.7 °C
Structure (SMILES): CN(C)CCCn1c(=O)c2ccc3c(=O)n(CCCN(C)C)c(=O)c4c5[nH]c6ccccc6[nH]c5c(c1=O)c2c34.Cl.Cl
IC50 (DU-145): 80 nM | Activity (Quadruplex DNA [4]): Active | Activity (Quadruplex DNA [5]): inactive | Activity (Quadruplex DNA [6]): Active | Activity (Quadruplex DNA [7]): Active | Activity (Quadruplex DNA [10]): Active | Activity (Quadruplex DNA [11]): Active | Activity (Quadruplex DNA [12]): Active | Activity (Quadruplex DNA [13]): Active | Activity (CWR22R [14]): inactive | Activity (Quadruplex DNA [15]): Active | EC50 (CWR22R [16]): 290 nM | Activity (Quadruplex DNA [17]): Active | Activity (Quadruplex DNA [18]): Active | Activity (Quadruplex DNA [19]): Active | CI (PC-3): >1
